Columns and labels:
Lung = experiment: Biodistribution in lung of Fisher 344 rat bearing 9L tumor after 30 mins; type: ADME, organism-based; conditions: in vivo, 0.5 h
Procedure, shortened: (§1)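 9L tumor cells (5 × 10^6) inoculated into Fisher 344 rats, used 14-18 days later. Rats anesthetized with ethyl ether, given ~3.7 MBq [18F] tracer in 100 µL PBS via tail vein, sacrificed with ether at set times (10-120 min). Tissues dissected, weighed and gamma-counted. Values are %ID/g, mean ± SD, n = 4. Ratios taken from tissue uptake.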

[1] = Ratio of biodistribution in tumor to brain in Fisher 344 rat bearing 9L tumor after 60 mins; type: ADME, organism-based; conditions: in vivo, 1 h; procedure, shortened: as §1
Femur = experiment: Biodistribution in femur of Fisher 344 rat bearing 9L tumor after 60 mins; type: ADME, organism-based; conditions: in vivo, 1 h; procedure, shortened: as §1
[2] = Partition coefficient, log P of the compound; type: physicochemical; conditions: octanol/water
Procedure, shortened: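 Shake-flask partition between 2.0 mL 1-octanol and 2.0 mL water. 10 µL of HPLC-purified radiotracer added, mixed 2 min at room temperature. Radioactivity counted in 300 µL of each phase to give log P.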

Blood = experiment: Biodistribution in blood of Fisher 344 rat bearing 9L tumor after 60 mins; type: ADME, organism-based; conditions: in vivo, 1 h; procedure, shortened: as §1

SMILES | Drug uptake (Lung) [% ID/g] | Ratio [1] | Drug uptake (Femur) [% ID/g] | logP [2] | Drug uptake (Blood) [% ID/g]
NC(Cc1ccc(O)c(CC[18F])c1)C(=O)O (stereo not given) | 0.12 | 2.92 | 0.76 | -1.37 | 0.06
NC(Cc1ccc(O)c(CCC[18F])c1)C(=O)O (stereo not given) | 0.78 | 4.05 | 1.45 | -1.07 | 0.64
COc1ccc(CC(N)C(=O)O)cc1CC[18F] (stereo not given) | 0.37 | 1.9 | 0.22 | -0.75 | 0.25
COc1ccc(CC(N)C(=O)O)cc1CCC[18F] (stereo not given) | 0.34 | 2.6 | 0.18 | -0.29 | 0.24
